Data reported in ChEMBL document CHEMBL4033788, “Novel Ligustrazine-Based Analogs of Piperlongumine Potently Suppress Proliferation and Metastasis of Colorectal Cancer Cells in Vitro and in Vivo” (J Med Chem, 2018).
Calls of active or inactive are those of the source. The calls are words filed in the database; no cut-off is given here.

Experiments:
HCT-116 [1] = assay: Inhibition of IL-1beta-mediated adhesion of human rhodamine 123-labeled HCT116 cells to HUVEC at 50 nM after 1 hr by fluoresence assay; assay type: functional, cell-based
In short: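 HUVEC monolayers pretreated with or without IL-1β (1 ng/mL) for 4 h, then washed. Rhodamine 123-labeled HCT-116 cells added with vehicle or test agent (2, 10, 50 nM) at 37 °C for 1 h. Non-adherent cells washed off; percent adhered cells determined by fluorescence microscopy. Three separate experiments.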

[2] = molecular target: Glycogen synthase kinase-3 beta (Homo sapiens) (UniProt P49841); assay: Inhibition of TGF-beta1-induced GSK-3beta phosphorylation in human HCT116 cells at 50 nM after 48 hrs by Western blot analysis; assay type: cell-based
In short: (§1)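 HCT-116 cells treated with or without TGF-β1 (10 ng/mL) for 48 h, with or without test agent. Lysates (20 μg/lane) run on 7.5% SDS-PAGE and transferred to PVDF. Probed for p-Akt (Ser473), Akt, p-GSK-3β (S9), GSK-3β, E-cadherin, MMP-9 and β-actin, detected by ECL. Densitometry relative to β-actin or total protein. Three independent experiments.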

[3] = molecular target: RAC-alpha serine/threonine-protein kinase (Homo sapiens) (UniProt P31749); assay: Inhibition of TGF-beta1-induced AKT phosphorylation in human HCT116 cells at 50 nM after 48 hrs by Western blot analysis; assay type: cell-based; in short: as §1
HCT-116 [4] = assay: Inhibition of TGF-beta1-induced decrease in expression levels of E-cadherin protein in human HCT116 cells at 50 nM after 48 hrs by Western blot analysis; assay type: functional, cell-based; in short: as §1
HCT-116 [5] = assay: Inhibition of TGF-beta1-induced increase in expression levels of twist protein in human HCT116 cells at 50 nM after 48 hrs by Western blot analysis; assay type: functional, cell-based
In short: (§2)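 HCT-116 cells (1 × 10^6/well, plated overnight) were exposed to TGF-β1 (10 ng/mL) for 48 h, with or without test compound; vehicle was 0.1% DMSO. Lysates (20 μg/lane) were run on 7.5% SDS-PAGE and blotted to PVDF, with primary antibody overnight at 4 °C and HRP/ECL detection. Band densities were normalised to β-actin across three independent experiments.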

HCT-116 [6] = assay: Antiproliferative activity against human HCT116 cells at 8 uM pretreated with GSH for 1 hr measured after 72 hrs by MTT assay; assay type: functional, cell-based
In short: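 HCT-116 cells pretreated with or without GSH (10 mM) for 1 h, washed, then treated for 72 h. Viability measured by MTT and inhibitory rates calculated. Mean ± SD of three independent experiments.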

HCT-116 [7] = assay: Antiinvasive activity in human HCT116 cells assessed as inhibition of TGF-beta1-induced cell invasion at 50 nM after 48 hrs by crystal violet staining-based assay; assay type: functional
In short: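 Transwell invasion. HCT-116 cells (2.5 × 10^5/well) seeded on matrigel-coated chambers, with TGF-β1 (10 ng/mL) and test agents (2, 10, 50 nM) in the lower chamber for 48 h. Invaded cells stained with crystal violet and counted. Three independent experiments.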

HCT-116 [8] = assay: Inhibition of TGF-beta1-induced increase in expression levels of snail protein in human HCT116 cells after 48 hrs by Western blot analysis; assay type: functional, cell-based; in short: as §2
Mus musculus [9] = assay: Toxicity in BALB/c nude mouse xenografted with human HCT116 cells assessed as abnormality in lung at 2.5 to 5 mg/kg, ip administered for 21 consecutive days; assay type: organism-based; settings: in vivo
In short: (§3)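 Male BALB/c nude mice (3−5 weeks) inoculated sc with 1 × 10^7 HCT-116 cells; at tumour volume about 75 mm3 randomized (n = 8 per group) and dosed ip daily at 2.5 or 5 mg/kg for 21 consecutive days. Body weights monitored; liver, kidney, lung and heart inspected for size and morphology at sacrifice.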

HCT-116 [10] = assay: Inhibition of TGF-beta1-induced increase in expression levels of vimentin protein in human HCT116 cells after 48 hrs by Western blot analysis; assay type: functional, cell-based; in short: as §2
[11] = Acute toxicity in ICR mouse assessed as survival rate at 300 mg/kg, ip administered for 14 days relative to control; assay type: organism-based; settings: in vivo
Mus musculus [12] = assay: Acute toxicity in ICR mouse assessed as mortality at 50 mg/kg, ip administered for 14 days; assay type: organism-based; settings: in vivo, 336 h
Mus musculus [13] = assay: Toxicity in BALB/c nude mouse xenografted with human HCT116 cells assessed as mortality at 2 to 4 mg/kg, ip administered thrice a week for 6 consecutive weeks; assay type: organism-based; settings: in vivo
In short: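 Lung metastasis model: HCT-116 cells in serum-free medium injected into tail vein of BALB/c nude mice, then randomized and given vehicle or compound ip (1, 2 or 4 mg/kg) three times a week. Body weight recorded weekly, survival monitored (n = 6); mice sacrificed after 40 days and lungs examined by H&E histology.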

HCT-116 [14] = assay: Antitumor activity against human HCT116 cells xenografted in BALB/c nude mouse assessed as reduction in tumor size at 2.5 to 5 mg/kg, ip administered daily for 21 consecutive days; assay type: functional, organism-based
In short: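 Male BALB/c nude mice, 3–5 weeks old, inoculated subcutaneously with 1 × 10^7 HCT-116 cells. At about 75 mm³ tumor volume, randomized (n = 8/group) and dosed intraperitoneally daily. Volume by caliper as d² × D/2. At the end, tumors excised and weighed; inhibition = (Wcontrol − Wtreated)/Wcontrol × 100%.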

[15] = Acute toxicity in ICR mouse assessed as survival rate at 50 mg/kg, ip administered for 14 days relative to control; assay type: organism-based; settings: in vivo
Mus musculus [16] = assay: Hepatotoxicity in BALB/c nude mouse xenografted with human HCT116 cells at 2.5 to 5 mg/kg, ip administered for 21 consecutive days; assay type: toxicity, organism-based; settings: in vivo; in short: as §3
Mus musculus [17] = assay: Cardiotoxicity in BALB/c nude mouse xenografted with human HCT116 cells at 2.5 to 5 mg/kg, ip administered for 21 consecutive days; assay type: toxicity, organism-based; settings: in vivo; in short: as §3
[18] = Acute toxicity in ICR mouse assessed as survival rate at 200 mg/kg, ip administered for 14 days relative to control; assay type: organism-based; settings: in vivo
[19] = Acute toxicity in ICR mouse assessed as survival rate at 400 mg/kg, ip administered for 14 days relative to control; assay type: organism-based; settings: in vivo
[20] = molecular target: Glycogen synthase kinase-3 beta (Homo sapiens) (UniProt P49841); assay: Inhibition of TGF-beta1-induced GSK-3beta phosphorylation in human HCT116 cells after 48 hrs by Western blot analysis; assay type: cell-based; in short: as §1

Glycogen synthase kinase-3 beta (Homo sapiens), sequence (P49841 whole entry, looked up): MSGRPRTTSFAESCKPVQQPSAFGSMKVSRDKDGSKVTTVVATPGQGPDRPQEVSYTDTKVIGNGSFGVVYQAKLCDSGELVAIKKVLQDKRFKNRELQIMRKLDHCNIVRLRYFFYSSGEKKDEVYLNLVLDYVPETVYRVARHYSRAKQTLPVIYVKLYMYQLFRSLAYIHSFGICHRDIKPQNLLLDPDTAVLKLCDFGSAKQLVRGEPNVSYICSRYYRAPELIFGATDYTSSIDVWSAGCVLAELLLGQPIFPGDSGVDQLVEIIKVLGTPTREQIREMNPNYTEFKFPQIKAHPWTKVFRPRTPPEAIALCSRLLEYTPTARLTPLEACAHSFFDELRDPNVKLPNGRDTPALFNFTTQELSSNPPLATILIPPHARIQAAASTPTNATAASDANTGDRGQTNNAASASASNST
RAC-alpha serine/threonine-protein kinase (Homo sapiens), sequence (P31749 whole entry): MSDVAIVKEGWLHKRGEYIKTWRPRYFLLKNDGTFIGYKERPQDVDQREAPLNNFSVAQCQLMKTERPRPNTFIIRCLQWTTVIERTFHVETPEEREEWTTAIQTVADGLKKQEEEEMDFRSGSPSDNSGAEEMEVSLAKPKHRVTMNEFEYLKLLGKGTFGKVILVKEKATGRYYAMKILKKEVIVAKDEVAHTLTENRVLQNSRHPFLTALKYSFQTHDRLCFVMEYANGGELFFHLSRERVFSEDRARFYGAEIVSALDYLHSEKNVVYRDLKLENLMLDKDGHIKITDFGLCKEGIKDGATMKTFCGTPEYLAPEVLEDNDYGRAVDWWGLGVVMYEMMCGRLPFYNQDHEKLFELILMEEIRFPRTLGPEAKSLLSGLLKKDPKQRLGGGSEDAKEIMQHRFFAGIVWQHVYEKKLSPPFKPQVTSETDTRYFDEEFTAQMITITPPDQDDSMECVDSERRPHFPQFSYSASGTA

| SMILES | inhibition (HCT-116 [1]) | inhibition [2] | inhibition [3] | inhibition (HCT-116 [4]) | inhibition (HCT-116 [5]) | Activity (HCT-116 [6]) | Activity (HCT-116 [7]) | inhibition (HCT-116 [8]) | Activity (Mus musculus [9]) | inhibition (HCT-116 [10]) | survival at 336 h [11] | Activity (Mus musculus [12]) | Activity (Mus musculus [13]) | Activity (HCT-116 [14]) | survival at 336 h [15] | Activity (Mus musculus [16]) | Activity (Mus musculus [17]) | survival at 336 h [18] | survival at 336 h [19] | inhibition [20] |
| --- | --- | --- | --- | --- | --- | --- | --- | --- | --- | --- | --- | --- | --- | --- | --- | --- | --- | --- | --- | --- |
| COc1cc(/C=C/C(=O)N2CCC=CC2=O)cc(OC)c1OC [PIPLARTINE] | Active | Active | Active | Active | Active | inactive | Active |  |  |  |  |  |  |  |  |  |  |  |  |  |
| Cc1nc(C)c(/C=C/C(=O)N2CCC=C(Cl)C2=O)nc1C |  |  |  |  |  |  |  | Dose-dependent effect | Non-Toxic | Dose-dependent effect | 10% | Non-Toxic | Non-Toxic | Active | 100% | Non-Toxic | Non-Toxic | 30% | 0% | Dose-dependent effect |
